This is an account of results in ChEMBL document CHEMBL1135685, “Tumor-specific novel taxoid-monoclonal antibody conjugates” (J Med Chem, 2002).

Each structure is given as a SMILES string. Where only a bound is given, the exact number is not on record here.

Common to all, as to assay type: functional, cell-based
One assay concerns A-431. In words: In vitro cytotoxicity of compound against human A431 (epidermoid) cancer cell line after 72 hr of drug exposure. The conditions noted are these: A-431, 72 h. The method, boiled down:
(§1)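 Cytotoxicity was measured as an IC50 on a panel of human cancer lines: A431 (epidermoid), A549 (non-small-cell lung), MCF7 (breast) and MCF7-MDR (breast). The parent, unmodified taxoids were tested on the same lines.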

Another assay relates to A549. In words: In vitro cytotoxicity of compound against human A549 (non small cell lung) cancer cell line after 72 hr of drug exposure. The conditions noted are these: A549, 72 h. The method, boiled down: as §1
A further assay has as its system NCI/ADR-RES. As to the kind of experiment: In vitro cytotoxicity of compound against human MCF-7-MDR (breast) cancer cell line after 72 hr of drug exposure. Summed up: as §1

For orientation: IC50 means the concentration that gives 50% inhibition. A lower IC50 goes with higher potency.

Take `CSSCC(=O)O[C@H]1C(=O)[C@@]2(C)[C@H]([C@H](OC(=O)c3ccccc3)[C@]3(O)C[C@H](OC(=O)[C@H](O)[C@H](C=C(C)C)NC(=O)OC(C)(C)C)C(C)=C1C3(C)C)[C@]1(OC(C)=O)CO[C@@H]1C[C@@H]2O`: the values for the IC50 in the assay on A-431 and with A549 were 0.7 nM and 0.8 nM, respectively. Turning to `CSSc1cccc(C(=O)O[C@H]2C(=O)[C@@]3(C)[C@H]([C@H](OC(=O)c4ccccc4)[C@]4(O)C[C@H](OC(=O)[C@H](O)[C@H](C=C(C)C)NC(=O)OC(C)(C)C)C(C)=C2C4(C)C)[C@]2(OC(C)=O)CO[C@@H]2C[C@@H]3O)c1`, the IC50 in the assay with A-431 and in the assay with A549 was more than 3 nM throughout.

With `CSSCCC(=O)O[C@H]1C[C@H]2OC[C@@]2(OC(C)=O)[C@H]2[C@H](OC(=O)c3ccccc3)[C@]3(O)C[C@H](OC(=O)[C@H](O)[C@H](C=C(C)C)NC(=O)OC(C)(C)C)C(C)=C([C@@H](OC(=O)N4CCOCC4)C(=O)[C@]12C)C3(C)C`, in the assay on A-431, the IC50 is more than 3 nM. Consider `CCC(=O)O[C@H]1C(=O)[C@@]2(C)[C@H]([C@H](OC(=O)c3ccccc3)[C@]3(O)C[C@H](OC(=O)[C@H](O)[C@H](C=C(C)C)NC(=O)OC(C)(C)C)C(C)=C1C3(C)C)[C@]1(OC(C)=O)CO[C@@H]1C[C@@H]2O`, for which the IC50 in the assay with A-431 is 0.09 nM; with NCI/ADR-RES, 2.2 nM; in the assay on A549, 0.1 nM.

With `CC(=O)O[C@H]1C(=O)[C@@]2(C)[C@H]([C@H](OC(=O)c3ccccc3)[C@]3(O)C[C@H](OC(=O)[C@H](O)[C@@H](NC(=O)c4ccccc4)c4ccccc4)C(C)=C1C3(C)C)[C@]1(OC(C)=O)CO[C@@H]1C[C@@H]2O` [PACLITAXEL], in the assay on NCI/ADR-RES, the IC50 was determined as 299 nM. As to `CCC(=O)O[C@H]1C(=O)[C@]2(C)[C@@H](OC(=O)CCSSC)C[C@H]3OC[C@@]3(OC(C)=O)[C@H]2[C@H](OC(=O)c2ccccc2)[C@]2(O)C[C@H](OC(=O)[C@H](O)[C@H](C=C(C)C)NC(=O)OC(C)(C)C)C(C)=C1C2(C)C`, it took 2 nM to reach half-maximal inhibition in the assay on A-431 (IC50).

As for `CSSCCC(=O)O[C@H]1C(=O)[C@@]2(C)[C@H]([C@H](OC(=O)c3ccccc3)[C@]3(O)C[C@H](OC(=O)[C@H](O)[C@H](C=C(C)C)NC(=O)OC(C)(C)C)C(C)=C1C3(C)C)[C@]1(OC(C)=O)CO[C@@H]1C[C@@H]2O`, the IC50 worked out at 0.5 nM in the assay with A-431 and 0.8 nM in the assay with A549. For `CSSc1cccc(C(=O)O[C@H]2[C@@H]3[C@]4(OC(C)=O)CO[C@@H]4C[C@H](O)[C@@]3(C)C(=O)[C@H](OC(C)=O)C3=C(C)[C@@H](OC(=O)[C@H](O)[C@H](C=C(C)C)NC(=O)OC(C)(C)C)C[C@]2(O)C3(C)C)c1`, in that order: more than 3 nM and more than 3 nM. As for `CCC(=O)O[C@H]1C(=O)[C@@]2(C)[C@H]([C@H](OC(=O)c3ccccc3)[C@]3(O)C[C@H](OC(=O)[C@H](OC(=O)CCSSC)[C@H](C=C(C)C)NC(=O)OC(C)(C)C)C(C)=C1C3(C)C)[C@]1(OC(C)=O)CO[C@@H]1C[C@@H]2O`, the figures for the IC50 with A-431 and with A549 were more than 3 nM and 0.9 nM, respectively.
